Experimental data taken from ChEMBL document CHEMBL4311941, “Development of Multifunctional Histone Deacetylase 6 Degraders with Potent Antimyeloma Activity” (J Med Chem, 2019).
Activity calls are given as the source filed them. No cut-off for these calls is given here.

What was measured:
[1] = target: T1, Cereblon/Ikaros (Homo sapiens) (UniProt Q96SW2+Q13422); assay: Protac activity at CRBN/IKZF1 in human MM1S cells assessed as IKZF1 degradation at 100 nM measured after 6 hrs by Western blot analysis; assay type: cell-based
[2] = target: T2, Protein cereblon/Protein deacetylase HDAC6 (Homo sapiens, UniProt Q9UBN7+Q96SW2); assay: Protac activity at CRBN/HDAC6 in human MM1S cells assessed as HDAC6 degradation measured after 6 hrs by ELISA; assay type: cell-based
How it was run: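 In-cell ELISA: MM1S cells (5 × 10^4 per well) seeded overnight, treated 6 h (dosed as 5× medium; 0.1 nM–1 μM or 10/100 nM). Fixed in 8% formaldehyde/TBS, permeabilized with 0.1% Triton X, peroxidase quenched with 1% H2O2, blocked in 5% BSA. Anti-HDAC6 rabbit mAb (1:1000, 2 h) then HRP secondary; TMB read as OD450 − OD570. Background wells lacked primary antibody. Signal normalized to Janus Green and to DMSO wells, n = 3. DC50/Dmax from three-parameter fit.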
Target sequence in this assay (Q9UBN7 whole entry): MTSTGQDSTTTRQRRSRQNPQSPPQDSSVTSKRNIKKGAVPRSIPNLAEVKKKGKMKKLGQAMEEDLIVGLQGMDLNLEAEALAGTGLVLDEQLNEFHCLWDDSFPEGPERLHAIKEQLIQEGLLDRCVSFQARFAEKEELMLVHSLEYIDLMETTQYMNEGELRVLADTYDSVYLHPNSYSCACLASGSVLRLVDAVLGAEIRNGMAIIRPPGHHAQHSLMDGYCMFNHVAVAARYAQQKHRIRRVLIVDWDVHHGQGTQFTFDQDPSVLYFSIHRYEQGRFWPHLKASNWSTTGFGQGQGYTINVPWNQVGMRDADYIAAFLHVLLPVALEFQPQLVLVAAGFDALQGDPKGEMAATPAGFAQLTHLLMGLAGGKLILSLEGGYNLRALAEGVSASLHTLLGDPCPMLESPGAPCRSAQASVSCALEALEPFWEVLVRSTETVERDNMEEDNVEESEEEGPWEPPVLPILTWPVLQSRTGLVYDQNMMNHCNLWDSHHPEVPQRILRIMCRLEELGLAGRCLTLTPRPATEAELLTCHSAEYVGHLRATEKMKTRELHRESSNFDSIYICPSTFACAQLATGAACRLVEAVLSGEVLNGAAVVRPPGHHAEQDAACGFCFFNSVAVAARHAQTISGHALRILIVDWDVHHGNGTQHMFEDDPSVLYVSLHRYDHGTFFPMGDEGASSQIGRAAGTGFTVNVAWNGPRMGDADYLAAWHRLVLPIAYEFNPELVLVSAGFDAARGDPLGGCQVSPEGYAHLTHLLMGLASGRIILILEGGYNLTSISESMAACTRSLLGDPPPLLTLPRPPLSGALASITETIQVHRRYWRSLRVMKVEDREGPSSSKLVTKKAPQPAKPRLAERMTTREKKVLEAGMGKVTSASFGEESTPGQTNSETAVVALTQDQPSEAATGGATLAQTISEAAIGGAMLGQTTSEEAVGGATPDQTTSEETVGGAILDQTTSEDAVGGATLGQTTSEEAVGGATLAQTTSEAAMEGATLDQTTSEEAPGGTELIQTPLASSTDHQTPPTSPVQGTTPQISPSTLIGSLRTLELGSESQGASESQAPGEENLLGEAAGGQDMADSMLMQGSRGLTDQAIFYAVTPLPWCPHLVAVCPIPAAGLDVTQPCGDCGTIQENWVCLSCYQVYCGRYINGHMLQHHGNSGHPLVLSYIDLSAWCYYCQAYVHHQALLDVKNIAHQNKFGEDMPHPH
Target sequence in this assay (Q96SW2 whole entry): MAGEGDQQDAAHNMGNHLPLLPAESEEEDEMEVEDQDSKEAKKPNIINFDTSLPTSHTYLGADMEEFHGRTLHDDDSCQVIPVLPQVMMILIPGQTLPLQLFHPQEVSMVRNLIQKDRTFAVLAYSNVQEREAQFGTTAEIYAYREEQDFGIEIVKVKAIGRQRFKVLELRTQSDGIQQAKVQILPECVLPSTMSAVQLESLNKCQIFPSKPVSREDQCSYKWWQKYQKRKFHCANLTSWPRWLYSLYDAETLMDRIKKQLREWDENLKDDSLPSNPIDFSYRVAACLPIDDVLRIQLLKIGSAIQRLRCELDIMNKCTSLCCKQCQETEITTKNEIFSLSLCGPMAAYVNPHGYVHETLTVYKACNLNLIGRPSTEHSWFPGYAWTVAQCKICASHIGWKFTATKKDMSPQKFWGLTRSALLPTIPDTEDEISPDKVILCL

[3] = target: T2, Protein cereblon/Protein deacetylase HDAC6; assay: Protac activity at CRBN/HDAC6 in human MM1S cells assessed as HDAC6 degradation at 3 to 30 nM measured after 6 hrs by Western blot analysis; assay type: cell-based
Target sequence in this assay (Q96SW2 whole entry, looked up): as the sequence (Q96SW2 whole entry) above
Target sequence in this assay (Q9UBN7 whole entry, looked up): as the sequence (Q9UBN7 whole entry) above

[4] = target: T1, Cereblon/Ikaros (Homo sapiens); assay: Protac activity at CRBN/IKZF1 in human MM1S cells assessed as IKZF1 degradation at 100 nM measured after 4 hrs by Western blot analysis; assay type: cell-based
[5] = target: T1, Cereblon/Ikaros (Homo sapiens); assay: Protac activity at CRBN/IKZF1 in human MM1S cells assessed as IKZF1 degradation measured after 6 hrs by Western blot analysis; assay type: cell-based
[6] = target: Protein cereblon/Zinc finger protein Aiolos (Homo sapiens) (UniProt Q96SW2+Q9UKT9); assay: Protac activity at CRBN/IKZF3 in human MM1S cells assessed as IKZF3 degradation measured after 6 hrs by Western blot analysis; assay type: cell-based
[7] = target: Protein cereblon/Histone deacetylase 1 (Homo sapiens) (UniProt Q13547+Q96SW2); assay: Protac activity at CRBN/HDAC1 in human MM1S cells assessed as HDAC1 degradation measured after 6 hrs by Western blot analysis; assay type: cell-based
[8] = target: T2, Protein cereblon/Protein deacetylase HDAC6; assay: Protac activity at CRBN/HDAC6 in human A431 cells assessed as HDAC6 degradation up to 3 uM incubated for 12 hrs by Western blot analysis; assay type: cell-based
Target sequence in this assay (Q96SW2 whole entry, looked up): as the sequence (Q96SW2 whole entry) above
Target sequence in this assay (Q9UBN7 whole entry, looked up): as the sequence (Q9UBN7 whole entry) above

[9] = target: T2, Protein cereblon/Protein deacetylase HDAC6; assay: Protac activity at CRBN/HDAC6 in human MCF7 cells assessed as HDAC6 degradation up to 10 uM incubated for 6 hrs by Western blot analysis; assay type: cell-based
Target sequence in this assay (Q96SW2 whole entry, looked up): as the sequence (Q96SW2 whole entry) above
Target sequence in this assay (Q9UBN7 whole entry, looked up): as the sequence (Q9UBN7 whole entry) above

[10] = target: T3, Histone deacetylase 7 (Homo sapiens, UniProt Q8WUI4); assay: Inhibition of human N-terminal tagged human HDAC7 expressed in HEK293T/17 using Boc-[TFA-Lys]-AMC as substrate preincubated for 10 mins followed by substrate addition and measured after 60 mins by fluorescence assay
T3 sequence (Q8WUI4 whole entry): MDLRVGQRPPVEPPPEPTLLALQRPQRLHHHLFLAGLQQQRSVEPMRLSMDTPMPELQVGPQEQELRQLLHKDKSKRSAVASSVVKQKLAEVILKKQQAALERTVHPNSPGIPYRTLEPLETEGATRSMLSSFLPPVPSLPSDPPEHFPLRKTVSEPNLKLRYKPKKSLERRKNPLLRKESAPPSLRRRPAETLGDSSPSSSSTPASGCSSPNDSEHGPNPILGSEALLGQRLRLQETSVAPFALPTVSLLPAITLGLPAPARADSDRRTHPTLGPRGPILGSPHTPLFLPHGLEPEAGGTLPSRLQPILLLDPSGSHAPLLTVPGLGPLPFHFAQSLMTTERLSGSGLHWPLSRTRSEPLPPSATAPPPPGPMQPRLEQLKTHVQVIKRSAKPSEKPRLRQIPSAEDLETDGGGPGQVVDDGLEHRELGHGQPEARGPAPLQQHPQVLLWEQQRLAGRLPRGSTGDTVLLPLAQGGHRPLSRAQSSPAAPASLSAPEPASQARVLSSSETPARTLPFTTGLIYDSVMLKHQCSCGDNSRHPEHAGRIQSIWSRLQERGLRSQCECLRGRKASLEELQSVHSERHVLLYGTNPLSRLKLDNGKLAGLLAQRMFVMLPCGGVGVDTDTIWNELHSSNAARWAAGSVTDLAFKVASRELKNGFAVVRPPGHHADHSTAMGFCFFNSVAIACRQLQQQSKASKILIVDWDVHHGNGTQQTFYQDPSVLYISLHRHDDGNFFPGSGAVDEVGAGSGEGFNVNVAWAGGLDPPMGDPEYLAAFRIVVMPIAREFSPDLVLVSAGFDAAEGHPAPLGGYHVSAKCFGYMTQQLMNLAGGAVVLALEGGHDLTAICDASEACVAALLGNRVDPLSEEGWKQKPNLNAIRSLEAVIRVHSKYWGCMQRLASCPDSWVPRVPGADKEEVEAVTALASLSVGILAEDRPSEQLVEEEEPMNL

[11] = target: Histone deacetylase 9 (Homo sapiens, UniProt Q9UKV0); assay: Inhibition of human N-terminal tagged human HDAC9 expressed in HEK293T/17 using Boc-[TFA-Lys]-AMC as substrate preincubated for 10 mins followed by substrate addition and measured after 60 mins by fluorescence assay
[12] = target: T2, Protein cereblon/Protein deacetylase HDAC6; assay: Protac activity at CRBN/HDAC6 in human MM1S cells assessed as induction of alpha tubulin acetylation at 100 nM measured after 6 hrs in presence of proteasome inhibitor bortezomib by Western blot analysis; assay type: cell-based
Target sequence in this assay (Q96SW2 whole entry, looked up): as the sequence (Q96SW2 whole entry) above
Target sequence in this assay (Q9UBN7 whole entry, looked up): as the sequence (Q9UBN7 whole entry) above

[13] = test system: MM1.S; assay: Induction of apoptosis in human MM1S cells assessed as cleavage of casapse3 measured after 48 hrs by Western blot analysis; assay type: functional, cell-based
[14] = test system: MM1.S; assay: Induction of apoptosis in human MM1S cells assessed as cleavage of PARP measured after 48 hrs by Western blot analysis; assay type: functional, cell-based

Sequence of Histone deacetylase 9 (Q9UKV0 whole entry): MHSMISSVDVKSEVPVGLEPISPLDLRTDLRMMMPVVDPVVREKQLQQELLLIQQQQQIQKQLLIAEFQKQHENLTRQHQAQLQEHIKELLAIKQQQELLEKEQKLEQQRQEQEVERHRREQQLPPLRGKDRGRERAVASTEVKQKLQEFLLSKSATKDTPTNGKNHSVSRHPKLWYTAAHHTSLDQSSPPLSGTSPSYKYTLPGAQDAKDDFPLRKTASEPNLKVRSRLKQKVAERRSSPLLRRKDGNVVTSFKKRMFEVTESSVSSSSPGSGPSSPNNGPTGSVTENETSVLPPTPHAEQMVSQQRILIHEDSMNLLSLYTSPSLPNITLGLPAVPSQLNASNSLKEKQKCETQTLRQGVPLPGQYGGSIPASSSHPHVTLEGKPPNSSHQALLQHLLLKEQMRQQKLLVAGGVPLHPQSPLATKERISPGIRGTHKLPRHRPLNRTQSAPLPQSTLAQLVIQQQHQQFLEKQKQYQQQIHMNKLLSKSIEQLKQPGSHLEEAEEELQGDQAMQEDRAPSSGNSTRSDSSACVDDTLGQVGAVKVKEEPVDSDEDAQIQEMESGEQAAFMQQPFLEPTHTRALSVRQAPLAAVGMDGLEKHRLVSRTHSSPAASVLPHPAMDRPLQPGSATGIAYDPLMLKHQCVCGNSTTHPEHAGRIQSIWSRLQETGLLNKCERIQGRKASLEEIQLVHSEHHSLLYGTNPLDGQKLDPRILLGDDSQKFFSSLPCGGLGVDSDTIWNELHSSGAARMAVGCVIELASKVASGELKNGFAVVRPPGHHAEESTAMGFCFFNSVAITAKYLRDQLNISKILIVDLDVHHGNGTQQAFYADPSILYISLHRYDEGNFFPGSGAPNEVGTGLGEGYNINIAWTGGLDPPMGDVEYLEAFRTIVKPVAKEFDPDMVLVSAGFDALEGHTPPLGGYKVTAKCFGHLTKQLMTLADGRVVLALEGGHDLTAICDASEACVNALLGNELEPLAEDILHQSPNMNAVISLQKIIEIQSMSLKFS
Sequence of Protein cereblon/Histone deacetylase 1 (Homo sapiens) (Q13547 whole entry, looked up): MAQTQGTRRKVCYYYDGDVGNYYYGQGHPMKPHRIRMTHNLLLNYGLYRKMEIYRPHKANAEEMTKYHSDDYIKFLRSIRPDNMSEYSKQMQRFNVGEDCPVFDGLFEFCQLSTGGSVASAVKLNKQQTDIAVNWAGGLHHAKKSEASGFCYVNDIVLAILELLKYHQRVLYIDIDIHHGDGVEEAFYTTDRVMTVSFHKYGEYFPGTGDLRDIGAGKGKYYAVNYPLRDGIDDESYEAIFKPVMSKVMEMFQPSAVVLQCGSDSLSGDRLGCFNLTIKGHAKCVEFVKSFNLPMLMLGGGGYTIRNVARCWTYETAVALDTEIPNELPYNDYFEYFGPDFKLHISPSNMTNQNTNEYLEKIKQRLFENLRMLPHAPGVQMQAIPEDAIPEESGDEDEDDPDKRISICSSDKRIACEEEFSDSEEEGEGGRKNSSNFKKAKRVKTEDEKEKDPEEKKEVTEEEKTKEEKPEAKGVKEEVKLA
Sequence of Protein cereblon/Histone deacetylase 1 (Homo sapiens) (Q96SW2 whole entry, looked up): as the sequence (Q96SW2 whole entry) above
Sequence of Protein cereblon/Zinc finger protein Aiolos (Homo sapiens) (Q96SW2 whole entry, looked up): as the sequence (Q96SW2 whole entry) above
Sequence of Protein cereblon/Zinc finger protein Aiolos (Homo sapiens) (Q9UKT9 whole entry, looked up): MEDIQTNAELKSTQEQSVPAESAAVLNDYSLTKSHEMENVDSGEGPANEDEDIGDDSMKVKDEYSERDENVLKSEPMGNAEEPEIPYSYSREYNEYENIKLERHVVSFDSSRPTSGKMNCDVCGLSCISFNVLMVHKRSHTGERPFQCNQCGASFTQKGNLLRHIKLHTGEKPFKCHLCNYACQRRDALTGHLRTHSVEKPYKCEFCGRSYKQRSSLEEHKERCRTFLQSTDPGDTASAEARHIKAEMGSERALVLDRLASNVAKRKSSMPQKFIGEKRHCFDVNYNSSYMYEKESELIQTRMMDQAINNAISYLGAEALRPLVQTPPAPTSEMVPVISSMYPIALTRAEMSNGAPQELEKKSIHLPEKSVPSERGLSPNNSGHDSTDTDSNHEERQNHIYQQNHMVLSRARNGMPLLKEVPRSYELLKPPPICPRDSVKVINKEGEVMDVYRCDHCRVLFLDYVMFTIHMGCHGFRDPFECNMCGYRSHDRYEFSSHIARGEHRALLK

- Activity [1]: Active
- DC50 [2]: 1.64 nM
- Activity [3]: Active
- Activity [4]: Active
- Activity [5]: Dose-dependent effect
- Activity [6]: Dose-dependent effect
- Activity [7]: inactive
- Activity [8]: Active
- Activity [9]: Active
- IC50 [10]: 300 to 30000 nM
- IC50 [11]: 300 to 30000 nM
- Activity [12]: inactive
SMILES: CCCCN(Cc1ccc(C(=O)NO)cc1)C(=O)Nc1ccc(OCCCCCn2cc(CNc3cccc4c3C(=O)N(C3CCC(=O)NC3=O)C4=O)nn2)cc1 (centres undefined)
- Activity [13]: Dose-dependent effect
- Activity [14]: Dose-dependent effect
